Experiments:
[1] = Ratio of ED50 of norepinephrine to that in rabbit aorta.; type: functional
How it was run: (§1)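 Helical rabbit aortic strip in 10-mL bath of Krebs buffer (pH 7.4, 37 ± 0.5 °C), 2 g initial tension, force-transducer contraction. Cumulative dose–response to NE (10⁻⁸ to 10⁻³ M), each dose to plateau. Washed every 10–15 min for 60–90 min and reset to 2 g before the test compound series. Molar ED50; index = ED50 NE / ED50 compound; Emax as % of NE maximum.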

[2] = target: T1, Adrenergic receptor alpha-1 (Rattus norvegicus, UniProt P15823+P23944+P43140); test: Binding affinity for alpha-1 adrenergic receptor in rat liver using [3H]prazosin.
T1 sequence (P15823 whole entry): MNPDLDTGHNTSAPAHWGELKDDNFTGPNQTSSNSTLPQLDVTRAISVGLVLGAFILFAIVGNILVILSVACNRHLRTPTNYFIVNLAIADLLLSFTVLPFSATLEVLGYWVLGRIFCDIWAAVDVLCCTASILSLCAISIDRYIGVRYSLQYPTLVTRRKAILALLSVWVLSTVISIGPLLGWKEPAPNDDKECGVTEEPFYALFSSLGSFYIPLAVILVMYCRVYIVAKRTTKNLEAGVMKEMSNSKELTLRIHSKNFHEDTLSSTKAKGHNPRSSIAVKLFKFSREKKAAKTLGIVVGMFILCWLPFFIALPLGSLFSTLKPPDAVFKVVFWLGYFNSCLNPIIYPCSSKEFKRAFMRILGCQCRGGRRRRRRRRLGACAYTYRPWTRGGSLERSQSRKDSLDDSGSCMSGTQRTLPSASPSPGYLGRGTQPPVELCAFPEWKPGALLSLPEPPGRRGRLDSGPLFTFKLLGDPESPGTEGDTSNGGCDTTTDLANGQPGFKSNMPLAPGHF
T1 sequence (P23944 whole entry): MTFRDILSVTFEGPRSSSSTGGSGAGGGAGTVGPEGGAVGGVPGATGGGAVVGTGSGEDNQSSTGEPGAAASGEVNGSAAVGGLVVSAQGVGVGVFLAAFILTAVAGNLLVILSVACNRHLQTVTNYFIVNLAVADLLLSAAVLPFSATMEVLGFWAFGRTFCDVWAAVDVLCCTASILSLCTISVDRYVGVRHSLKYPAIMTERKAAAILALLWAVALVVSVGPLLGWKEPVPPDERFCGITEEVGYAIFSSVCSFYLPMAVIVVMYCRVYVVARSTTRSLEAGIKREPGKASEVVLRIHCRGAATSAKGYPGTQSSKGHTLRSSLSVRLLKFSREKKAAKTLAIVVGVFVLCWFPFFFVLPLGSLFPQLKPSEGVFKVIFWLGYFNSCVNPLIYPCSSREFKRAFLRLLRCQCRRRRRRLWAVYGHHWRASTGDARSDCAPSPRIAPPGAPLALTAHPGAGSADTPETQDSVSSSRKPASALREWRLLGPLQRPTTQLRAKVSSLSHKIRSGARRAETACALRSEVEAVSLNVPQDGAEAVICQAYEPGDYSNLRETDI
T1 sequence (P43140 whole entry): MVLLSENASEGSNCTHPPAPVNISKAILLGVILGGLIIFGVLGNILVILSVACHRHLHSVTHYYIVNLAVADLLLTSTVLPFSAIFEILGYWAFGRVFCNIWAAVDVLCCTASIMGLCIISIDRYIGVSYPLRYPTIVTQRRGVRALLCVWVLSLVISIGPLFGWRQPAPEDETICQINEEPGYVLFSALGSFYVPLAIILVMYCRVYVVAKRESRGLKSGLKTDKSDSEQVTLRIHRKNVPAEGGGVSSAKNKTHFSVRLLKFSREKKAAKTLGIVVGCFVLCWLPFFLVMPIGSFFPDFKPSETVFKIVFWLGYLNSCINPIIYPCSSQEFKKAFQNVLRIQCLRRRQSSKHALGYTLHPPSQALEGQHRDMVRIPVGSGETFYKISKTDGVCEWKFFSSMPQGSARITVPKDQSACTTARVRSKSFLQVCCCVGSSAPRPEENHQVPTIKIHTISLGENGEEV
How it was run: (§2)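 Pooled male Sprague–Dawley rat liver membranes (50–150 µg/mL protein) in 50 mM Tris-HCl pH 7.7. [3H]prazosin, 50 min at 25 °C, 1.0 mL final volume; nonspecific binding with phentolamine 10⁻⁵ M. GF/B filtration, scintillation counting. At least four concentrations (10⁻¹⁰–10⁻³ M) run in duplicate; IC50 by logit plot; Ki by Cheng–Prusoff.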

[3] = E max value expressed as percent maximum response of the tissue(PBZ-DSV) to norepinephrine
How it was run: (§3)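 Dog saphenous vein strips in Krebs buffer (pH 7.40, 95% O2/5% CO2, 37 °C), 2 g preload, isometric contraction. After equilibration and maximal NE (10⁻⁴ M) contraction, washed 60 min, exposed to PBZ 10⁻⁷ M for 30 min, washed 60 min. Control cumulative NE curve, then after 45–60 min washout, cumulative agonist curve. Molar ED50; index = ED50 NE / ED50 compound; Emax as % of NE maximum.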

[4] = Ratio of ED50 of norepinephrine to that in PBZ-DSV; type: functional; how it was run: as §3
[5] = E max value expressed as percent maximum response of the tissue(rabbit aorta) to norepinephrine; type: tissue-based; how it was run: as §1
[6] = target: T2, Adrenergic receptor alpha-2 (Rattus norvegicus, UniProt P22086+P19328+P22909); test: Binding affinity for alpha-2 adrenergic receptor in rat cortex using [3H]rauwolscine.
T2 sequence (P22086 whole entry): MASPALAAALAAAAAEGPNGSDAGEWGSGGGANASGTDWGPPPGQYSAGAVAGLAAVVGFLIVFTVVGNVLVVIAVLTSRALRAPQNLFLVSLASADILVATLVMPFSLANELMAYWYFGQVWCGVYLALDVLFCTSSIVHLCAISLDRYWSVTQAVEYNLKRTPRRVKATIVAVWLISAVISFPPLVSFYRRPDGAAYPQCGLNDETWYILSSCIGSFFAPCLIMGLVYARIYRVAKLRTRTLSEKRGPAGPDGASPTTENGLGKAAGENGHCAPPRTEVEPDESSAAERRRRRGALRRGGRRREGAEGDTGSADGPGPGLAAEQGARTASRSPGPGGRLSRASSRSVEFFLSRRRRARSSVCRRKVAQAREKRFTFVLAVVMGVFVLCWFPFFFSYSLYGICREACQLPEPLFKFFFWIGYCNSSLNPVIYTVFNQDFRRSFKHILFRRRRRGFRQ
T2 sequence (P19328 whole entry): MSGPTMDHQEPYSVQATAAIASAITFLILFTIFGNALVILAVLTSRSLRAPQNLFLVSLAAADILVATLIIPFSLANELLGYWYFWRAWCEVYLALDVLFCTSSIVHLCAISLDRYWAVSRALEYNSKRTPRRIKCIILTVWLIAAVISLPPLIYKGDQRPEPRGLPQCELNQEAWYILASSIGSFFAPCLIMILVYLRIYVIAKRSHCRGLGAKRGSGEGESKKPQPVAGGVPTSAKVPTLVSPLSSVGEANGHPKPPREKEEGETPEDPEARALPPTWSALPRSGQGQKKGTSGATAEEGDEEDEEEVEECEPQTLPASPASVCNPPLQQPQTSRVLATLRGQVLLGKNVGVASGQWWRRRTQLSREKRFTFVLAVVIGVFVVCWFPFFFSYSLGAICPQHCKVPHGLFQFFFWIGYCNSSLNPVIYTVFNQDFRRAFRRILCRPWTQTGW
T2 sequence (P22909 whole entry): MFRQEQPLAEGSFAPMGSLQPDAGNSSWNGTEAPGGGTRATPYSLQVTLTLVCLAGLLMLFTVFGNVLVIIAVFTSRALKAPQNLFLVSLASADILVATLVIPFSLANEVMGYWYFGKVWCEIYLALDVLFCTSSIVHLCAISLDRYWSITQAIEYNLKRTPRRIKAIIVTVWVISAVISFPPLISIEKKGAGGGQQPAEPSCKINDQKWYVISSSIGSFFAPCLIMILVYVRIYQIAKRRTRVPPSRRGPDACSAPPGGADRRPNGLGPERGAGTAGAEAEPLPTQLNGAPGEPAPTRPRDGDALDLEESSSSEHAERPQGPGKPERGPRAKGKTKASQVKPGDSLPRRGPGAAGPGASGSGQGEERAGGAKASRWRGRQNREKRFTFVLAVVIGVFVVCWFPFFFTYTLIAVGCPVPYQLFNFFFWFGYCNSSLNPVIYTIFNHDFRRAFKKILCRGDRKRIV
How it was run: as §2, with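 “cerebral cortex” for “liver”, “[3H]rauwolscine, 2 h” for “[3H]prazosin, 50 min”, “0” for “25”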

Oc1ccc2c(c1O)CCC[C@@H]2C1=NCCN1
Index [1]: 1
Ki [2]: 817 nM
E max [3]: 74
Index [4]: 15.4
E max [5]: 94
Ki [6]: 28 nM

Oc1ccc2c(c1O)CCCC2C1=NCCN1 (racemic)
Index [1]: 13
E max [3]: 102
Index [4]: 184
E max [5]: 114

Oc1ccc2c(c1O)CCC[C@H]2C1=NCCN1
Index [1]: 29
Ki [2]: 523 nM
E max [3]: 102
Index [4]: 248
E max [5]: 128
Ki [6]: 0.55 nM
